In the EternaBench riboswitch data:

Test system: MS2 coat protein
Assay: apparent Kd, MS2 coat protein; higher = weaker binding; RNA-MaP array; FMN 200 µM where present
Method in brief: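 Green signal was scaled to red-channel RNA signal and control-cluster median Fmax, and the apparent Kd was taken as the median of filtered per-cluster binding-curve fits. The binding series used SNAP-549-labelled MS2 coat protein from 0.7 or 1.5 nM, doubling to 3 µM, on designs transcribed by stalled E. coli RNA polymerase on Illumina sequencing-chip clusters. Each series ran without and then with constant ligand in 100 mM Tris-HCl pH 7.5, 80 mM KCl, 4 mM MgCl2, BSA, DTT, yeast tRNA and Tween-20.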

[1] = designed as: ON switch for flavin mononucleotide, no ligand
[2] = ligand present: flavin mononucleotide, designed as: ON switch for flavin mononucleotide
[3] = designed as: OFF switch for flavin mononucleotide, no ligand
[4] = ligand present: flavin mononucleotide, designed as: OFF switch for flavin mononucleotide

Sequence	apparent Kd [1] [nM]	apparent Kd [2] [nM]	apparent Kd [3] [nM]	apparent Kd [4] [nM]
GGGUACACCGGAGGAUAUCAUGUAAAUACAUGAGGAUCACCCAUGUCGAUGGAGACAUCGGAGAUUGAGAAGGCCGAUGUACCG	155	9.1		
GCAGCGUAUGUAGGAUAUCGGUCAGUCUCUGAUCGAGAAGGACAUGAGGAUCACCCAUGUAAAUUACCGACUUUGUCGGGCUGC			7.14	9.62
GAUUAACAUGAGGAUCACCCAUGUGAGGAUAUGGAAUGGCUCAUUGUUUGAUUUCCGUCUAGAAGGCACAUCUU			174	160
CUCACUCCAAAGAGCGCGUCUGCCUGAGAAGGGUGCUAAUUAAUUACAUGAGGAUCACCCAUGUCACAGGAUAUCAGGGUCGCU	622	230		
AGAUGGCGAGGAUAUACAUGAGGAUCACCCAUGUGAGAUAAAUAAGUGAGGAAGAAAAGUAGAAGGCGCUGUCA			81.3	387
AACAGCUCGUCAGGAUAUACAAUACUGCUUCGGCAGUAUGAUAAGAUAACAUGAGGAUCACCCAUGUAGAAGGGACGAGCUGAA			6.23	7.47
CUUGUACAUGAGGAUCACCCAUGUUAGGAUAUCUCGCCGUCGGCUUGCCGACGGUAUUAGAGAAGGGACAAGGG			22.5	26.7
GCUGACGAUGUAGGAUAUCUCGACGAUAAGUCGAGAGAAGGACAUGAGGAUCACCCAUGUAAACUCGCGUCAGCGAGGAAACUC			17.9	20.1
CUUUUGUGAGGAUAUUAGUAGUAGAUAGUUGGUGGUGUUGCUGAGAAGGCACAUGAGGAUCACCCAUGUACAAC			344	335
GGACGUCACAUUUACAUGAGGAUCACCCAUGUCUCUUGAUAUGAGGAUAUGUAUACGAAUCGUAUACAGAAGGCAUGGACGUCC	71.7	29.8		
GGACAUCCCACAGGAUAUGCUGGACUUUGUCCAGCAGAAGGGUGAAACACAUGAGGAUCACCCAUGUGGAUGUCCAUAUUUAAU	180	694		
GGUACCAUCGCAGGAUAUGCUAUCCUUUGGGUAGCAGAAGGGUGAUAACAUGAGGAUCACCCAUGUGGUACCGGGCGUGAGCCC	97.1	1210		
GUCUUUUUACAGAAGGUGUUUUACAUGAGGAUCACCCAUGUUUAUAUGUUUAAAUUUGAUAUUUACAAGGAUAUGUACUAAUCU	25.3	17.4		
CCUAGUGUGCAGAAGGAGAGUUAACUGCCCGUCGAUGGACUGCACAGAGCUCUAGGAUAUGCACAUGAGGAUCACCCAUGUGCU			6.53	7.76
GCUGCAUAGGCAGGAUAUGCAACAAUGAGAAUAAAAUAUAACUCAUUGACAUGAGGAUCACCCAUGUAGAAGGGCCUGUGCAGU			19	18.2
UGUUAAAUUGAUCCUGCAAGUACAUGAGGAUCACCCAUGUGCUAGGAUAUCGCGCAGCUAAAGACCGAGAAGGAGCACAAUGUA			39.2	97.7
CCAUACCGAGGAUAUACAUGAGGAUCACCCAUGUCAAAACCACGUGUACGGCGGUCUUGUAGAAGGCGGAAAUA			11	16
UACAUGAGGAUCACCCAUGUUUUGUCGUGUAUGGUAUUUAUCUAGGAUAUCAAUCUAUGUAUUUAUGAGAAGGAGAAUAUUAAU			41.8	37.3
UGGUACAUGGGAGGAUAUGGUGUAGACACAUGAGGAUCACCCAUGUCGAUGGAGACAUCGGAGAUCCAGAAGGCCCAUGUACCU	503	24		
GUAGCAUACGCAGGAUAUUCAUAUAAUAAAUAAACAUGAGGAUCACCCAUGUGGCGAAAGCCUUGGGAGAAGGGCGAAUGCUAC	485	65.5		
GGGUACAUCGGAGGAUAUCAUGUAAAUACAUGAGGAUCACCCAUGUCGAUGGAGACAUCGGAGAUUGAGAAGGCUGAUGUACCG	188	9.18		
CUCCUACAUGAGGAUCACCCAUGUCAGGAUAUCUCAGUGGUACCUAAAUUUACCACCCAGAGAAGGGACGUGCA			13.3	17.7
GCAGCACAGAUUUACAUGAGGAUCACCCAUGUCUAUUAAGAUGAGGAUAUGCAUCGAAUGAAGUUGCAGAAGGCAUUGUGCUGC	6.77	5.78		
UUAGCAUACCGAGGAUAUUCAUAUAAUAAAUAAACAUGAGGAUCACCCAUGUGGCGAAAGCCUAGGGAGAAGGCGGAAUGCUAA	220	21.9		
GGGUGGCGUAUAGGAUAUAUGGUACAUGAGGAUCACCCAUGUACAUAUGAUGUUCAUGUUUGUGUAUAGAAGGAUACGUCGCUA	9.79	9.81		
AUUCAACAUGAGGAUCACCCAUGUGAGGAUAUCGUAUACUACUGUUGCAAUACUUAGACGAGAAGGCACACCGU			18.9	25.1
UUAAUUCUGAUUCUUGAAAUACAUGAGGAUCACCCAUGUUCACAGGAUAUUGAUUAUGGUAGUAACAAGAAGGGUGUAUCAUAU			66	113
UUAAAUCAUGUAGGAUAUGCAUGGCGAAGCUACGCAGAAGGACAUGAGGAUCACCCAUGUUAUAGCGUCCGAAUAAGGAUGCAA			90.7	199

Sequence	apparent Kd [1] [nM]	apparent Kd [2] [nM]	apparent Kd [3] [nM]	apparent Kd [4] [nM]
CUUUUGUGAGGAUAUUGGUAGUAAAUGAAUAAAAUUAUUACCGAGAAGGUACAUGAGGAUCACCCAUGUUCCUC			19.4	27.9
UUACCUUAUGAGAAGGCGGUCAUGAAACAUGAUCGAGGAUAUCAUGUAAACAUGAGGAUCACCCAUGUAUGGGUAUUAUGGUAA	395	53.7		
ACUAAGGAGGUAGGAUAUUGUGUGGUGGCCGGGCUCCCACGGCGAGCGGCACAAGAAGGAUCCCUACAUGAGGAUCACCCAUGU	24	16.4		
GCGUUAGAAACACAUGUAUUACAUGAGGAUCACCCAUGUUACUAGGAUAUGUAUUAGAAUUUACAACAGAAGGAGUAAGAACGC			10.8	14.6
AAUAACAGAGGAUAUACUGUUUUAUGUGUUUGUUGUUUUGAACAUGAGGAUCACCCAUGUAGAAGGCUGAUUGA			40.2	41.3
GCCAUCGCGUGAGGAUAUGCUCCGGUUUCCGGAGCAGAAGGCAUGUCAUUAGACAUGAGGAUCACCCAUGUAGUUAAGAUGGCA	562	18.2		
AGCCUACAUGAGGAUCACCCAUGUCAGGAUAUCUCGCGGCGCGUCAAGUUCACGCCGCAGAGAAGGGACUCGGG			47.9	47.3
AUAAAACAUGAGGAUCACCCAUGUAGACACGAUGGAGGAUAUACUAGAUCGAAAGAUCUAGUAGAAGGCCGACGUA	21.3	22.8		
UUCAACGAUGAAGGAUAUCUAUAAACAUGAGGACAUGAGGAUCACCCAUGUUGAUCACCCAUGUAGGAGAAGGUCAACAUGAGG	220	68.2		
UAGGUUUGUAGUUACAUCCCUACACAGGAUAUAGGUAGUUACAUGAGGAUCACCCAUGUUCGAACUUAGAAGGGUGGAUCGUUG	48	10.3		
AUUUAAUUUAAUAAGAUCACAUGAGGAUCACCCAUGUAUAUAUAGGAUAUCAGCUCGAAUAGAGCUGAGAAGGAUAUAUACAUG			47.4	41
AUAUAUAUAGGAUAUACAUGAGGAUCACCCAUGUGCUUCAGCUAGGAGACUAGCAUUGGUAGAAGGAUAUAUAU			16.1	26.1
ACGUGUAAUACAGGAUAUGUUAUGGAUUAAUCAACCAGUUAUUACGUUUCGACAGAAGGGUAUACAUGAGGAUCACCCAUGUUA			22.3	17.9
UCUAAUUAAAAUGAUUCAUCAACACAGGAUAUACCCGCAACAUGAGGAUCACCCAUGUAGGCCCGGUAGAAGGGUGCUUGGGAG	20.5	6.9		
GUGUAGAUAGGAUAUGCUUUGAGCCUACGAAAGUACGCUCGACAUGAGGAUCACCCAUGUAGAAGGGUUUACAC			119	58.9
CGCUGUCUCGCAGGAUAUGCAUUGGAUUACAAUGCAGAAGGGCGAUUACAUGAGGAUCACCCAUGUGUUGACAGUGAAGAAUAG	96.6	22.2		
AACCUAUUACAGAAGGCCAGCUACAUGAGGAUCACCCAUGUCGAGUCAUGGAGGAUAUGUAGUAAUUUACUCGCAGAUGAGUGC	24.4	4.9		
UAAUGUUAGCGAGGAUAUCGUUUAUUGAAGUUACGAGAAGGCGCUCUUCUUACAUGAGGAUCACCCAUGUCUGUUUUGCAUGAU		51.9		
CAGAUUUGCUAGAAGGGUGACAUGAGGAUCACCCAUGUGCGGGCAGUCCUAUCUUCAUGCCCGCCACAGGAUAUAGCAAUUCUC	24.1	49		
ACAGUUCUGCAAGGAUAUCGUUCUAGUUUAGUACGAGAAGGUGCUUUAGUUUUUUCUUUGUGUUGACAUGAGGAUCACCCAUGU			23.4	15.2
GGACGACACAUGAACAUGAGGAUCACCCAUGUAAAUUCUCAUGAGGAUAUGGAUCCUAAUUGGAUCCAGAAGGCAUGGUCGUCC	1150	380		
CCGGUUGGCGCAGGAUAUACAUGAGGAUCACCCAUGUUGAUGAGGAUCACCCAUCAGUUUUUGUUGUAGAAGGGUGGCCCGGCC			23.1	19.3
UUUAUGUCAGGAUAUGAUUAGAUCUACUUCGGUAGAUCUAAUCAGAAGGGACAUGAGGAUCACCCAUGUUUUUU			43.8	223
GCAGCACUGUAGUACAUGAGGAUCACCCAUGUCGAUUGUUAUGAGGAUAUGCAUCGUAUGAAGAUGCAGAAGGCAUUGUGCUGC	5.22	5.04		
GACUGAUUGUAGAAGGUACUUGAAUAUAUAUUUUAUCUCAUGUGACAUGAGGAUCACCCAUGUAGUAAGGAUAUACAUAUCACA	52.9	42.2		
GGCUGGUGACAGCAUCCAUCAAAACAUGAGGAUCACCCAUGUAGAAGGCUGUACGGUUACCGUACAGAGGAUAUACAAUGAUGU			14	23.9
AUUAUACAUGAGGAUCACCCAUGUAAUUAAUUAAUUAAGAUCAAGGAUAUCAGCUCGAUUAGAGCUGAGAAGGUGAUCACAUGU	402	292		
